Experiments:
Type in all cases: biochemical
hCA I = hCA I (Homo sapiens, UniProt P00915); experiment: stopped-flow CO2 hydration assay, hCA I
In short: (§1)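 Recombinant in-house enzyme, preincubated 15 min at room temperature with inhibitor. Inhibitor stock was 0.1 mM in water, diluted down to 0.01 nM. CO₂ (1.7–17 mM) hydration was followed by stopped-flow with 0.2 mM phenol red at 557 nm, in 20 mM HEPES pH 7.5 with 20 mM Na₂SO₄, over 10–100 s. Initial rates came from six traces and were corrected for the uncatalysed rate. Ki was obtained by non-linear least squares, mean of ≥3 measurements.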

hCA IX = hCA IX (Homo sapiens, UniProt Q16790); experiment: stopped-flow CO2 hydration assay, hCA IX; details: for SI I/IX: ratio of KI hCA I to KI hCA IX; for SI II/IX: ratio of KI hCA II to KI hCA IX
hCA XII = hCA XII (Homo sapiens, UniProt O43570); experiment: stopped-flow CO2 hydration assay, hCA XII; details: for Ki: KI hCA XII; for SI I/XII: ratio of KI hCA I to KI hCA XII; for SI II/XII: ratio of KI hCA II to KI hCA XII
hCA II = hCA II (Homo sapiens, UniProt P00918); experiment: stopped-flow CO2 hydration assay, hCA II
In short: as §1

hCA XII, sequence (O43570 25-354): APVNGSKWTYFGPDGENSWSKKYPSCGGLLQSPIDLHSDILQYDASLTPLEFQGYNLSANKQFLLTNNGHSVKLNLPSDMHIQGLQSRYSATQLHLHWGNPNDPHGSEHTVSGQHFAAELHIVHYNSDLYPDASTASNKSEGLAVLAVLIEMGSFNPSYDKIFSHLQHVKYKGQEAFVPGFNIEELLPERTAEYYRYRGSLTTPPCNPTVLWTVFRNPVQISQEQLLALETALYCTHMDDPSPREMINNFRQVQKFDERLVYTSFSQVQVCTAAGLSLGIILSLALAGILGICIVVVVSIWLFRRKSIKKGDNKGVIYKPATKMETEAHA
hCA I, sequence (P00915 whole entry): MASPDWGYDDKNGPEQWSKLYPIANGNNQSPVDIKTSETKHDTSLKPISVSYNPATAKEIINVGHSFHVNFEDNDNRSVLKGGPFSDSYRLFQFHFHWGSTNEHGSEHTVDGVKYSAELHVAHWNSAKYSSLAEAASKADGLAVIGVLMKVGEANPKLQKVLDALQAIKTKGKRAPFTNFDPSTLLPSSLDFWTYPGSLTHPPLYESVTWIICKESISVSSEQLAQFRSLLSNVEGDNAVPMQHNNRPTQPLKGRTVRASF

Row | Structure (SMILES) | Ki (hCA I) [nM] | Ki (hCA IX) [nM] | SI I/IX (hCA IX) | SI II/IX (hCA IX) | Ki (hCA XII; stopped-flow hydration assay) [nM] | SI I/XII (hCA XII) | SI II/XII (hCA XII) | Ki (hCA II) [nM] | KI hCA XII (hCA XII; stopped-flow hydration assay)
1 | COCCOc1cc2ncnc(Nc3cccc(-c4cn(CCOCCOCCOCCOCCOCCNC(=O)Nc5cccc(S(N)(=O)=O)c5)nn4)c3)c2cc1OCCOC [compound 12a, 3-(3-(17-(4-(3-((6,7-Bis(2-methoxyethoxy)quinazoline-4-yl)amino)phenyl)-1H-1,2,3-triazol-1-yl)-3,6,9,12,15-pentaoxaheptadecyl)ureido)benzenesulfonamide] | 70100 | 4470 | 15.7 | 0.23 | 6400 | 11.0 | 0.16 | 1020 | 
2 | COCCOc1cc2ncnc(Nc3cccc(-c4cn(CCOCCOCCOCCNC(=S)Nc5ccc(S(N)(=O)=O)cc5)nn4)c3)c2cc1OCCOC [compound 8b, 4-(3-(2-(2-(2-(2-(4-(3-((6,7-Bis(2-methoxyethoxy)quinazolin-4-yl)amino)phenyl)-1H-1,2,3-triazol-1-yl)ethoxy)ethoxy)ethoxy)ethyl)thioureido)benzenesulfonamide] | 3140 | 112 | 28 | 1.2 | 5.33 | 590 | 25.4 | 135 | 
3 | COCCOc1cc2ncnc(Nc3cccc(-c4cn(CCOCCOCCOCCOCCOCCNC(=O)Nc5ccc6oc(=O)ccc6c5)nn4)c3)c2cc1OCCOC [compound 13, 1-(17-(4-(3-((6,7-Bis(2-methoxyethoxy)quinazolin-4-yl)amino)phenyl)-1H-1,2,3-triazol-1-yl)-3,6,9,12,15-pentaoxaheptadecyl)-3-(2-oxo-2H-chromen-6-yl)urea] | 28300 | 242 | 117 | 46.9 | 8060 | 3.51 | 1.41 | 11400 | 
4 | COCCOc1cc2ncnc(Nc3cccc(-c4cn(CCOCCOCCOCCOCCOCCC(=O)NCCOc5ccc6oc(=O)ccc6c5)nn4)c3)c2cc1OCCOC [compound 11, 1-(4-(3-((6,7-Bis(2-methoxyethoxy)quinazoline-4-yl)amino)phenyl)-1H-1,2,3-triazol-1-yl)-N-(2-((2-oxo-2H-chromen-6-yl)oxy)ethyl)-3,6,9,12,15-pentaoxaoctadecan-18-amide] | 70100 | 4680 | 15.0 | 7.21 |  |  |  | 33700 | no activity
5 | COCCOc1cc2ncnc(Nc3cccc(-c4cn(CCOCCOCCOCCOCCOCCNC(=S)NCCc5ccc(S(N)(=O)=O)cc5)nn4)c3)c2cc1OCCOC [compound 14d, 4-(22-(4-(3-((6,7-Bis(2-methoxyethoxy)quinazolin-4-yl)amino)phenyl)-1H-1,2,3-triazol-1-yl)-4-thioxo-8,11,14,17,20-pentaoxa-3,5-diazadocosyl)benzenesulfonamide] | 957 | 1880 | 0.51 | 17.4 | 95.2 | 10.0 | 344 | 32700 | 
6 | COCCOc1cc2ncnc(Nc3cccc(-c4cn(CCOCCOCCOCCOCCOCCC(=O)NCc5ccc(S(N)(=O)=O)cc5)nn4)c3)c2cc1OCCOC [compound 10a, 1-(4-(3-((6,7-Bis(2-methoxyethoxy)quinazolin-4-yl)amino)phenyl)-1H-1,2,3-triazol-1-yl)-N-(4-sulfamoylbenzyl)-3,6,9,12,15-pentaoxaoctadecan-18-amide] | 903 | 4160 | 0.22 | 0.06 | 3300 | 0.27 | 0.08 | 253 | 
7 | COCCOc1cc2ncnc(Nc3cccc(-c4cn(CCOCCOCCOCCOCCOCCNC(=S)Nc5ccc(S(N)(=O)=O)cc5)nn4)c3)c2cc1OCCOC [compound 14b, 4-(3-(17-(4-(3-((6,7-Bis(2-methoxyethoxy)quinazolin-4-yl)amino)phenyl)-1H-1,2,3-triazol-1-yl)-3,6,9,12,15-pentaoxaheptadecyl)thioureido)benzenesulfonamide] | 43300 | 4930 | 8.79 | 1.97 | 1520 | 28.4 | 6.38 | 9710 | 
8 | COCCOc1cc2ncnc(Nc3cccc(-c4cn(CCOCCOCCOCCNC(=S)NCCc5ccc(S(N)(=O)=O)cc5)nn4)c3)c2cc1OCCOC [compound 8d, 4-(16-(4-(3-((6,7-Bis(2-methoxyethoxy)quinazolin-4-yl)amino)phenyl)-1H-1,2,3-triazol-1-yl)-4-thioxo-8,11,14-trioxa-3,5-diazahexadecyl)benzenesulfonamide] | 923 | 28 | 32.6 | 3.73 | 6.49 | 142 | 16.3 | 106 | 
9 | COCCOc1cc2ncnc(Nc3cccc(-c4cn(CCOCCOCCOCCNC(=S)Nc5cccc(S(N)(=O)=O)c5)nn4)c3)c2cc1OCCOC [compound 8a, 3-(3-(2-(2-(2-(2-(4-(3-((6,7-Bis(2-methoxyethoxy)quinazolin-4-yl)amino)phenyl)-1H-1,2,3-triazol-1-yl)ethoxy)ethoxy)ethoxy)ethyl)thioureido)benzenesulfonamide] | 45800 | 1920 | 23.8 | 1.65 | 72 | 636 | 44.0 | 3170 | 
10 | COCCOc1cc2ncnc(Nc3cccc(-c4cn(CCOCCOCCOCCNC(=O)Nc5ccc(S(N)(=O)=O)cc5)nn4)c3)c2cc1OCCOC [compound 7b, 4-(3-(2-(2-(2-(2-(4-(3-((6,7-Bis(2-methoxyethoxy)quinazolin-4-yl)amino)phenyl)-1H-1,2,3-triazol-1-yl)ethoxy)ethoxy)ethoxy)ethyl)ureido)benzenesulfonamide] | 36100 | 1120 | 32.1 | 0.85 | 57.4 | 628 | 16.6 | 950 | 
11 | COCCOc1cc2ncnc(Nc3cccc(-c4cn(CCOCCOCCOCCOCCOCCNC(=S)NCc5ccc(S(N)(=O)=O)cc5)nn4)c3)c2cc1OCCOC [compound 14c, 4-(21-(4-(3-((6,7-Bis(2-methoxyethoxy)quinazoline-4-yl)amino)phenyl)-1H-1,2,3-triazol-1-yl)-3-thioxo-7,10,13,16,19-pentaoxa-2,4-diazahenicosyl)benzenesulfonamide] | 4980 | 3730 | 1.33 | 0.27 | 665 | 7.48 | 1.52 | 1010 | 
12 | COCCOc1cc2ncnc(Nc3cccc(-c4cn(CCOCCOCCOCCNC(=S)NCc5ccc(S(N)(=O)=O)cc5)nn4)c3)c2cc1OCCOC [compound 8c, 4-(15-(4-(3-((6,7-Bis(2-methoxyethoxy)quinazolin-4-yl)amino)phenyl)-1H-1,2,3-triazol-1-yl)-3-thioxo-7,10,13-trioxa-2,4-diazapentadecyl)benzenesulfonamide] | 3280 | 26 | 127 | 44.57 | 69.7 | 47.0 | 16.5 | 1150 | 
13 | COCCOc1cc2ncnc(Nc3cccc(-c4cn(CCOCCOCCOCCNC(=O)Nc5cccc(S(N)(=O)=O)c5)nn4)c3)c2cc1OCCOC [compound 7a, 3-(3-(2-(2-(2-(2-(4-(3-((6,7-Bis(2-methoxyethoxy)quinazolin-4-yl)amino)phenyl)-1H-1,2,3-triazol-1-yl)ethoxy)ethoxy)ethoxy)ethyl)ureido)benzenesulfonamide] | 46500 | 285 | 164 | 2.54 | 58.9 | 790 | 12.3 | 723 | 
14 | COCCOc1cc2ncnc(Nc3cccc(-c4cn(CCOCCOCCOCCOCCOCCNC(=O)NCc5ccc(S(N)(=O)=O)cc5)nn4)c3)c2cc1OCCOC [compound 12c, 4-(21-(4-(3-((6,7-Bis(2-methoxyethoxy)quinazoline-4-yl)amino)phenyl)-1H-1,2,3-triazol-1-yl)-3-oxo-7,10,13,16,19-pentaoxa-2,4-diazahenicosyl)benzenesulfonamide] | 160 | 387 | 0.41 | 0.002 | 940 | 0.17 | 0.0008 | 0.8 | 
15 | COCCOc1cc2ncnc(Nc3cccc(-c4cn(CCOCCOCCOCCOCCOCCNC(=O)Nc5ccc(S(N)(=O)=O)cc5)nn4)c3)c2cc1OCCOC [compound 12b, 4-(3-(17-(4-(3-((6,7-Bis(2-methoxyethoxy)quinazolin-4-yl)amino)phenyl)-1H-1,2,3-triazol-1-yl)-3,6,9,12,15-pentaoxaheptadecyl)ureido)benzenesulfonamide] | 24800 | 5620 | 4.41 | 0.02 | 75.3 | 329 | 1.21 | 90.8 | 
